Active and inactive are the calls of the source. The rule behind the calls is not given here.
Columns and labels:
[1] = Cytotoxicity against HELF assessed as cell viability after 6 days by MTT assay; type: cell-based; conditions: human, HELF cells
Summary of the method: (§1)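 HELF exposed to rising ODN concentrations (up to 10 μM) for 6 days; viable cells measured by MTT. CC50 taken as concentration that cuts viability to 50%.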

[2] = Antimicrobial activity against Murine cytomegalovirus (strain Smith) infected in compound pretreated mouse NIH 3T3 cells assessed as inhibition of viral replication; type: functional, cell-based; conditions: Murid betaherpesvirus 1, NIH3T3
Summary of the method: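 NIH 3T3 pretreated 1 h with ODN, infected with MCMV Smith (MOI 1); ODN kept after 2 h adsorption at 37°C. Harvest at 6 days p.i., sonication, plaque assay on NIH 3T3; IC50 from plaque reduction. Means ± SD, three experiments.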

Human alphaherpesvirus 1 [3] = test: Antimicrobial activity against Human herpesvirus 1 infected in compound pretreated HELF assessed as inhibition of viral replication at 0.1 uM; type: functional, organism-based
Summary of the method: (§2)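 HELF pretreated with ODN (0.1 or 1 μM) 1 h before infection with a clinical HSV-1 isolate at MOI 0.1; ODN kept in medium after 2 h adsorption. Harvest at 48 h p.i., sonication, plaque titration on Vero cells. Means ± SD of three independent experiments.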

Human alphaherpesvirus 1 [4] = test: Antimicrobial activity against Human herpesvirus 1 infected in compound pretreated HELF assessed as inhibition of viral replication at 1 uM; type: functional, organism-based; summary of the method: as §2
unidentified adenovirus = test: Antimicrobial activity against unidentified adenovirus infected in compound pretreated HELF assessed as inhibition of viral replication; type: functional, organism-based
Summary of the method: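 HELF pretreated 1 h with ODN (0.1 or 1 μM), infected with an adenovirus clinical isolate (MOI 1); ODN kept after 2 h adsorption. Harvest at 4 days p.i., sonication, plaque titration on HELF. Means ± SD, three experiments.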

[5] = test system: Vesicular stomatitis Indiana virus; test: Antimicrobial activity against Vesicular stomatitis Indiana virus infected in compound pretreated HELF assessed as inhibition of viral replication; type: functional, organism-based
Summary of the method: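 HELFs exposed to ODN (0.1 or 1 μM) for 1 h, then infected with VSV serotype Indiana at MOI 1 (2 h adsorption, 37°C). ODN kept in the medium until 48 h p.i. Cells and supernatants were pooled, sonicated and titrated by plaque assay on HELFs. Data are means ± standard deviations of three independent experiments, duplicate wells.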

Human betaherpesvirus 5 [6] = test: Antimicrobial activity against Human cytomegalovirus AD169 infected in HELF assessed as inhibition of viral replication at 0.1 uM measured after 6 days post-infection; type: functional, organism-based
Human betaherpesvirus 5 [7] = test: Antimicrobial activity against Human cytomegalovirus AD169 infected in HELF assessed as inhibition of viral replication at 1 uM measured after 6 days post-infection; type: functional, organism-based
Human betaherpesvirus 5 [8] = test: Antimicrobial activity against Human herpesvirus 5 strain AD169 infected in HELF assessed as pp65 nuclear localization at 0.1 uM after 2 hrs […]; type: functional, organism-based
Human betaherpesvirus 5 [9] = test: Antimicrobial activity against 0.1 uM compound pretreated Human cytomegalovirus AD169 infected in HELF assessed as reduction in viral titer at 4 degC; type: functional, organism-based
Summary of the method: (§3)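 HCMV AD169 (10^4 PFU) incubated with ODN at 0.1 μM at 4 or 37°C for various times; samples then diluted to bring ODN below an antivirally active level; residual infectivity titrated by plaque assay on HELF. Means ± SD of three independent experiments.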

Human betaherpesvirus 5 [10] = test: Antimicrobial activity against 0.1 uM compound pretreated Human cytomegalovirus AD169 infected in HELF assessed as reduction in viral titer 37 degC; type: functional, organism-based; summary of the method: as §3
Human betaherpesvirus 5 [11] = test: Antimicrobial activity against Human cytomegalovirus AD169 infected in 0.1 uM compound pretreated HELF assessed as inhibition of viral replication measured after 6 days post-infection; type: functional, organism-based
Summary of the method: (§4)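 HELF pretreated with ODN 1 h before infection with HCMV AD169 (MOI 1); ODN kept in medium after 2 h adsorption at 37°C. At 6 days p.i., cells plus supernatants sonicated and titrated by plaque assay on HELF; plaques counted microscopically, expressed as PFU/ml (log10) or % of control. IC50/IC90 by linear regression; duplicate wells, three independent experiments, means ± SD.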

Human betaherpesvirus 5 [12] = test: Antimicrobial activity against Human cytomegalovirus AD169 infected in 1 uM compound pretreated HELF assessed as inhibition of viral replication measured after 6 days post-infection; type: functional, organism-based; summary of the method: as §4
Human betaherpesvirus 5 [13] = test: Antimicrobial activity against Human cytomegalovirus AD169 infected in compound pretreated HELF assessed as inhibition of viral replication measured after 6 days post-infection; type: functional, organism-based; conditions: Human betaherpesvirus 5, AD169, HELF; summary of the method: as §4
[14] = Cytotoxicity against HELF assessed as cell viability by MTT assay after 6 days at <=10 uM; type: cell-based; conditions: human, 144 h; summary of the method: as §1

## Cc1cn([C@H]2C[C@H](OP(O)(O)=S)[C@@H](COP(O)(=S)O[C@H]3C[C@H](n4cc(C)c(=O)[nH]c4=O)O[C@@H]3COP(O)(=S)O[C@H]3[C@@H](O)[C@H](n4ccc(N)nc4=O)O[C@@H]3COP(O)(=S)O[C@H]3[C@@H](O)[C@H](n4cnc5c(=O)[nH]c(N)nc54)O[C@@H]3COP(O)(=S)O[C@H]3C[C@H](n4cc(C)c(=O)[nH]c4=O)O[C@@H]3COP(O)(=S)O[C@H]3[C@@H](O)[C@H](n4cnc5c(=O)[nH]c(N)nc54)O[C@@H]3COP(O)(=S)O[C@H]3C[C@H](n4cc(C)c(=O)[nH]c4=O)O[C@@H]3COP(O)(=S)O[C@H]3C[C@H](n4cc(C)c(=O)[nH]c4=O)O[C@@H]3COP(O)(=S)O[C@H]3C[C@H](n4cc(C)c(=O)[nH]c4=O)O[C@@H]3COP(O)(=S)O[C@H]3C[C@H](n4cc(C)c(=O)[nH]c4=O)O[C@@H]3COP(O)(=S)O[C@H]3[C@@H](O)[C@H](n4ccc(N)nc4=O)O[C@@H]3COP(O)(=S)O[C@H]3[C@@H](O)[C@H](n4cnc5c(=O)[nH]c(N)nc54)O[C@@H]3COP(O)(=S)O[C@H]3C[C@H](n4cc(C)c(=O)[nH]c4=O)O[C@@H]3COP(O)(=S)O[C@H]3[C@@H](O)[C@H](n4cnc5c(=O)[nH]c(N)nc54)O[C@@H]3COP(O)(=S)O[C@H]3C[C@H](n4cc(C)c(=O)[nH]c4=O)O[C@@H]3COP(O)(=S)O[C@H]3C[C@H](n4cc(C)c(=O)[nH]c4=O)O[C@@H]3COP(O)(=S)O[C@H]3C[C@H](n4cc(C)c(=O)[nH]c4=O)O[C@@H]3COP(O)(=S)O[C@H]3C[C@H](n4cc(C)c(=O)[nH]c4=O)O[C@@H]3COP(O)(=S)O[C@H]3[C@@H](O)[C@H](n4ccc(N)nc4=O)O[C@@H]3COP(O)(=S)O[C@H]3[C@@H](O)[C@H](n4cnc5c(=O)[nH]c(N)nc54)O[C@@H]3COP(O)(=S)O[C@H]3C[C@H](n4cc(C)c(=O)[nH]c4=O)O[C@@H]3COP(O)(=S)O[C@H]3[C@@H](O)[C@H](n4ccc(N)nc4=O)O[C@@H]3COP(O)(=S)O[C@H]3[C@@H](O)[C@H](n4cnc5c(=O)[nH]c(N)nc54)O[C@@H]3COP(O)(=S)O[C@H]3C[C@H](n4cc(C)c(=O)[nH]c4=O)O[C@@H]3CO)O2)c(=O)[nH]c1=O (stereo partly specified)
[1]
  CC50 at 144 h: > 10000 nM
[2]
  IC50: 20 nM
Human alphaherpesvirus 1 [3]
  inhibition: inactive
Human alphaherpesvirus 1 [4]
  inhibition: inactive
Unidentified adenovirus
  inhibition: inactive
[5]
  inhibition: inactive
Human betaherpesvirus 5 [6]
  inhibition: inactive
Human betaherpesvirus 5 [7]
  inhibition: inactive
Human betaherpesvirus 5 [8]
  inhibition: Active
Human betaherpesvirus 5 [9]
  inhibition: inactive
Human betaherpesvirus 5 [10]
  inhibition: inactive
Human betaherpesvirus 5 [11]
  inhibition: Active
Human betaherpesvirus 5 [12]
  inhibition: Active
Human betaherpesvirus 5 [13]
  IC50: 30 nM
  IC90: 220 nM
[14]
  Activity: Non-toxic
